Screens: PubChem BioAssay, several laboratories
Hsp70 act – Hsp70 transcriptional activators, primary screen, cell-based, HeLa, Hsp70 promoter luciferase, luminescence, 10 µM; HeLa Hsp70 promoter luciferase reporter; scaled: vehicle 0, proteasome-inhibitor control 100%; activation, % at 10 µM; 0.04% of 200,000 active;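 active = activation above the mean across all tested compounds plus 3 SD, cutoff set per campaign, cut at about 5.5% in these data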;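 note: 100% = MG132 at 30 µM as the positive control and 0% = DMSO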
Dynein cargo inh – inhibitors of GR-EGFP nuclear translocation, primary screen, dynein cargo transport inhibitor project, imaging, high-content, 3617.4 mouse cells; test concentration mostly 20 µM; stimulated with dexamethasone, 1 µM; hits give low values; z-score, hits read low; 0.47% of 220,000 active;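 active = plate z-score of nuclear minus cytoplasmic receptor signal below a set negative limit, without overly bright fluorescence or cell loss, cut at about -3.5 in these data, passing the limit was not always enough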;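 note: z-score of nuclear minus cytoplasmic ring GR-EGFP intensity difference per well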
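medium = tetracycline-free induction medium containing charcoal-stripped FBS | also added = 1.0 µM final dexamethasone stimulus | schedule = 48 h induction, 1 h compound, 30 min dex at 37 °C | technique = fixed, Hoechst-stained cells imaged at 10x for EGFP | measure = GR-EGFP nuclear translocation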
Mdm2 ligase inh – MDM2-luciferase reporter signal enhancers, primary screen, MDM2 E3 ligase inhibitor project, cell-based, luminescence, 1536-well. cell-based MDM2 ubiquitination luciferase reporter, 2 h; 0 = plate control, 100 = twice control, blank-subtracted. signal enhancement, % at 5 µM. 0.11% of 210,000 active;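 active = signal enhancement of 30% or more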;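 note: luminescence tracks abundance of the self-degrading MDM2-luciferase fusion protein; higher signal means inhibition of MDM2 E3 ligase activity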
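Material: stable MDM2–luciferase fusion reporter cells / Quantity: 2000 cells/well / Dosing: single 5 µM compound dose, 0.2% final DMSO / Buffer or medium: DMEM / Schedule: 4 h cell settling then 2 h compound exposure, 37 °C / Detection: luminescence with SteadyLite reagent, 15 min at room temperature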
S1P4 ag – S1P4 receptor agonists, primary screen, cell-based; 0.35% of 220,000 active; AID 1509, 2009; S1P4-expressing cell line, agonist reporter assay; activation, % at 4.98 µM; Sphingosine 1-phosphate receptor 4 (Homo sapiens), O95977; in the data active = activation above about 11%;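 note: 0% = DMSO vehicle and 100% = reference agonist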
S1P4 antag – S1P4 receptor antagonists, primary screen, cell-based; Sphingosine 1-phosphate receptor 4 (Homo sapiens), O95977; S1P4-expressing cells, antagonist mode, reporter read-out; inhibition, % at 4.98 µM; 0.26% of 220,000 active; AID 1510, 2009; in the data active = inhibition above about 29%;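 note: 0% = wells stimulated with agonist and 100% = vehicle wells without agonist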
S1P3 antag – S1P3 receptor antagonists, primary screen, cell-based; CHO S1P3 NFAT-BLA reporter, FRET fluorescence, antagonist mode; inhibition, % at 4.98 µM; 0.27% of 170,000 active; AID 485, 2006;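 active = inhibition above the plate cutoff, the mean inhibition of test wells on that plate plus 3 SD, cut at about 28% in these data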;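 note: cells challenged with S1P at its EC80 of 0.8 µM; blue over green emission ratio from cleaved BLA substrate after 4 h stimulation; 0% = S1P-stimulated wells and 100% = unstimulated DMSO-only wells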
S1P4 antag conf – S1P4 receptor antagonists, human, confirmation, cell-based | 71% of 520 active | S1P4-expressing cell line, antagonist mode, reporter read-out | shares compounds with S1P4 antag | inhibition, % at 4.98 µM; in the data active = inhibition above about 30%
S1P1 antag – S1P1 receptor antagonists, human, counter-screen for S1P4 antagonist project, cell-based. 37% of 520 active. inhibition, % at 4.98 µM. cell-based S1P1 antagonist counterscreen, inhibition. shares compounds with S1P4 antag; in the data active = inhibition above about 40%;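 note: receptor stimulated with S1P near its EC80; 0% = agonist stimulated wells and 100% = vehicle only wells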
Target sequence (P21453 whole entry, looked up): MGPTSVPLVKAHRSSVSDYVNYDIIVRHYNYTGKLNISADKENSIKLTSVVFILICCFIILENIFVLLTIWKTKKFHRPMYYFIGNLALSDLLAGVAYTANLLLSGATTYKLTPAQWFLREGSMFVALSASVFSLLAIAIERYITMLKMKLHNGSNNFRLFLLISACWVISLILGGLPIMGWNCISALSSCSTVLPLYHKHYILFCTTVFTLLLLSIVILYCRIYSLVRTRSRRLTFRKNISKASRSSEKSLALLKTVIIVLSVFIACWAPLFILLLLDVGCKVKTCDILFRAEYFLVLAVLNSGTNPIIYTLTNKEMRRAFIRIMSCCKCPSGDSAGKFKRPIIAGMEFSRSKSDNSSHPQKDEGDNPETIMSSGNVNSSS
An asterisk follows results filed as active; nt = no result shown. Rows were chosen to be rich in hits. Some 1.3% of all compounds tested hit in one or more screens of this group.

SMILES	Hsp70 act	Dynein cargo inh	Mdm2 ligase inh	S1P4 ag	S1P4 antag	S1P3 antag	S1P4 antag conf	S1P1 antag
O=c1c2ccccc2nc(/C=C/c2ccc([N+](=O)[O-])cc2)n1CCCO	0	-0.31	-11	-1	-12	6	nt	nt
O=C(COc1cccc(Br)c1)N/N=C1\CCSC1	0	0.15	-6	-1	19	-3	nt	nt
O=C(/C=C/c1ccccc1O)c1ccc(Cl)cc1	0	-3.2	-13	-1	46*	-4	59*	24
CCOC(=O)c1sc(-c2ccc(C(F)(F)F)cc2)nc1O	nt	0.012	8	1	38*	22	34*	23
Cc1cc(Nc2ccccc2)nc2cc(O)ccc12	0	1.1	nt	0	92*	-15	81*	41*
CCCN1C(=O)S/C(=C/c2ccc(N3CCOCC3)o2)C1=O	nt	-0.16	-7	-2	33*	-4	14	7
Cc1cc(Br)c2c(c1)/C(=C/C(=O)c1cccs1)C(=O)N2	0	-0.6	-15	1	35*	-20	68*	43*
COc1ccc(C(=O)Nc2cccc(-c3nc4ncccc4o3)c2C)cc1	0	-0.011	-14	-2	33*	nt	1	-8
Cc1ccccc1NC(=O)CCn1c(=O)oc2ccccc21	-1	0.29	-6	1	-5	-43	nt	nt
Cc1ccc(-c2nc(C=Nc3ccc(O)cc3)c(O)o2)cc1	0	-0.59	2	-1	31*	18	43*	40
Oc1ccc(C2C=C(c3ccc(F)cc3)Nc3ncnn32)cc1 (stereo not given)	nt	0.43	-9	-1	43*	24	14	30
Oc1ccccc1C1CC(c2cccs2)=NC(c2ccc(Cl)cc2)N1 (stereo not given)	0	2.2	-4	0	46*	-6	21	12
COc1ccc(-c2csc(NC3OC(=O)c4c3ccc(OC)c4OC)n2)cc1OC (stereo not given)	nt	-0.49	-15	1	32*	0	58*	44*
Nc1cccc(-n2nncc2-c2ccc(Cl)cc2)c1	0	-0.55	15	-1	32*	nt	7	13
O=C(NC1CCCC1)C(c1ccncc1)N(Cc1ccco1)C(=O)c1ccc(-c2ccccc2)[nH]1 (stereo not given)	0	-1.2	-5	-1	47*	-5	22	2
CCC1OC23CCCCC2C(C#N)(C(=N)O3)C1(C#N)C#N (stereo not given)	0	-3.2	3	2	-6	nt	nt	nt
CN(C)C(=O)N(CCCN1CCOCC1)Cc1cccc2ccccc12	nt	1.8	-46	-1	0	6	nt	nt
CC(C)N=C1NN=C(c2ccc(Cl)c(Cl)c2)CS1	0	-0.58	-48	0	3	-4	nt	nt
COc1ccc(Nc2cc(C)c3ccc(O)cc3n2)cc1	nt	-0.13	-14	0	88*	-6	65*	30
O=C(CCN1C(=O)c2cccc3cccc(c23)C1=O)Nc1ccccc1	0	0.7	1	0	-13	-20	nt	nt
O=c1[nH]cc(COCC(F)CCl)c(=O)[nH]1 (stereo not given)	nt	1.9	nt	-2	-16	-1	nt	nt
CCOC(=O)COc1ccccc1/C=C\[N+](=O)[O-]	1	-3.6*	-1	-1	33*	10	114*	72*
O=S1(=O)CCC(N=Nc2c(O)n(Cc3ccccc3)c3ccccc23)C1 (stereo not given)	nt	0.97	-62	2	-16	5	nt	nt
CC(C)(C)c1ccc(C(=O)NC(=S)NCc2cccnc2)cc1	0	3.4	-3	3	-3	1	nt	nt
O=C(NC(Cc1ccccc1)C(=O)Oc1ccc2c(C(F)(F)F)cc(=O)oc2c1)OCc1ccccc1 (stereo not given)	0	-0.82	-3	0	30*	5	47*	24
SMILES	Hsp70 act	Dynein cargo inh	Mdm2 ligase inh	S1P4 ag	S1P4 antag	S1P3 antag	S1P4 antag conf	S1P1 antag
Cc1ccc(S(=O)(=O)N2CC(=O)Nc3ccccc32)cc1	0	0.58	-5	-2	0	nt	nt	nt
O=C(Nc1ccc(F)cc1F)Nc1ccccc1C(=O)NCCN1CCNC1=O	nt	0.35	8	0	31*	-19	-14	11
CCc1ccc2c(c1)/C(=C/C(=O)c1cccs1)C(=O)N2	-1	-1.1	3	-1	66*	nt	109*	78*
CCOC(=O)c1cnc(SC2CC(=O)N(c3ccc(C)cc3)C2=O)nc1N (stereo not given)	0	0.11	-3	-2	44*	nt	14	16
CN=c1scc(C)n1/N=C/c1cc(Br)c(O)c(OC)c1	0	-0.39	-11	2	1	9	nt	nt
Cc1ccc([N+](=O)[O-])c(NC2OC(CO)C(O)C2O)c1 (stereo not given)	0	-0.35	-16	2	-22	0	nt	nt
CC1CCCCC1NC(=O)CN1C(=O)c2cccc(N)c2C1=O (stereo not given)	0	-0.52	1	-1	32*	21	30*	11
COc1c(S(=O)(=O)NCCCN2CCOCC2)ccc(Cl)c1Cl	nt	-0.81	nt	0	-9	-1	nt	nt
COCc1cc(=O)[nH]c(/N=C(\N)Nc2c(F)cccc2F)n1	nt	-0.55	-15	0	-6	4	nt	nt
O=C1CSC(=S)N1/N=C/c1cccnc1	nt	0.43	-5	-2	-11	-1	nt	nt
CN(NC(=O)Nc1ccc(Cl)cc1)c1c(Cl)c(Cl)nn1C	0	-0.3	-10	-3	53*	-19	47*	6
CC(NC(=O)c1cccc(Cn2cc([N+](=O)[O-])cn2)c1)c1ccc(C(C)(C)C)cc1 (stereo not given)	0	-0.88	-18	0	76*	nt	3	-2
Cc1c(C=O)c(C=O)c(C)n1Cc1ccccc1	0	0.11	-15	-1	35*	nt	42*	19
